Columns and labels:
[1] = The clearance was measured in dogs after intravenous administration of 1 mg/kg dose; assay type: ADME, organism-based, Canis lupus familiaris; design: dose 1 mg/kg, route intravenous; conditions: dog, in vivo
Method in brief: (§1)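 Dogs (n = 4–6) received 1 mg/kg iv in an ethanol/PEG-based cosolvent vehicle. Plasma was extracted liquid–liquid and quantified by LC/MS/MS. Clearance, steady-state volume and elimination half-life were derived from the concentration–time curves.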

Canis familiaris = test: The Plasma area under the compound concentration -time curve was measured in dogs after oral administration of 1 mg/kg dose; assay type: ADME, organism-based, Canis lupus familiaris; design: dose 1 mg/kg, route oral; conditions: dog, in vivo
[2] = Oral bioavailability in dog (dose 1 mg/kg); assay type: ADME, organism-based, Canis lupus familiaris; conditions: in vivo
[3] = Oral bioavailability in rat (dose 1 mg/kg); assay type: ADME, organism-based; conditions: in vivo
Method in brief: (§2)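 Rats were given a single 1 mg/kg oral dose, as a 0.25% methylcellulose suspension or as a solution in EtOH/PG (20:80). Animals were sacrificed at 30 min and 1, 2, 4, 8 and 16 h, with blood collected into EDTA. Plasma was separated by centrifugation and extracted liquid–liquid. Analysis was by LC/MS/MS. Each value is a single determination or the average of two.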

[4] = The Peak plasma concentration was measured in dogs after oral administration of 1 mg/kg dose; assay type: ADME, organism-based, Canis lupus familiaris; design: dose 1 mg/kg, route oral; conditions: dog
[5] = The Peak plasma concentration was measured in rats after oral administration of 1 mg/kg dose; assay type: ADME, organism-based; design: dose 1 mg/kg, route oral; conditions: rat; method in brief: as §2
[6] = The time reach to maximum Peak plasma concentration was measured in dogs after oral administration of 1 mg/kg dose; assay type: ADME, organism-based, Canis lupus familiaris; design: dose 1 mg/kg, route oral; conditions: dog
[7] = The Elimination half-life was measured in dogs after intravenous administration of 1 mg/kg dose; assay type: ADME, organism-based, Canis lupus familiaris; design: dose 1 mg/kg, route intravenous; conditions: dog, in vivo; method in brief: as §1
[8] = The volume of distribution at steady state was measured in dogs after intravenous administration of 1 mg/kg dose; assay type: ADME, organism-based, Canis lupus familiaris; design: dose 1 mg/kg, route intravenous; conditions: dog, in vivo, read-out: Vss; method in brief: as §1
Rattus norvegicus = test: The Plasma area under the compound concentration -time curve was measured in rats after oral administration of 1 mg/kg dose; assay type: ADME, organism-based; design: dose 1 mg/kg, route oral; conditions: in vivo; method in brief: as §2
[9] = The Brain concentration compared to plasma concentration in rats at steady state after intravenous infusion; conditions: rat, brain and plasma, read-out: B/P
[10] = target: T1, Corticotropin-releasing factor receptor 1 (Homo sapiens, UniProt P34998); test: Binding affinity to recombinant human Corticotropin releasing factor receptor 1 (hCRF1) expressed in 293EBNA cells; assay type: cell-based
T1 sequence (P34998 whole entry): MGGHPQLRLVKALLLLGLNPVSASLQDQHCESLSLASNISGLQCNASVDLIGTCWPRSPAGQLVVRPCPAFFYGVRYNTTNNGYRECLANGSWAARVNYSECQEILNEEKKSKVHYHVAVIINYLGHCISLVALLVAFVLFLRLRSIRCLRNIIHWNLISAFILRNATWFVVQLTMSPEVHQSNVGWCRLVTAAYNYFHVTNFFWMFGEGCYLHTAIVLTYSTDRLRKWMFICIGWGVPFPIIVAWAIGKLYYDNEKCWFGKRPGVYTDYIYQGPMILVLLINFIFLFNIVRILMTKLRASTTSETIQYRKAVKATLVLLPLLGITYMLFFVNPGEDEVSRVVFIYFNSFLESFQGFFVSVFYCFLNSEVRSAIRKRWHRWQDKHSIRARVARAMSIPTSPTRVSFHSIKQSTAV

Row | clearance [1] [mL/min/kg] | AUC T (Canis familiaris) [µM·h] | F [2] [%] | bioavailability [3] [%] | Cmax [4] [nM] | Cmax [5] [nM] | Tmax [6] [h] | half-life [7] [h] | Vd [8] [L/kg] | AUC T (Rattus norvegicus) [µM·h] | Kp [9] | bioavailability [2] [%] | Ki [10] [nM] | Compound
1 | 7.97 | 0.914 | 30.7 | 17 | 308 | 30 | 0.67 | 33.2 | 15.6 | 0.098 | 0.6 |  |  | COCCN(CCOC)c1nc(C)nc2c1nnn2-c1ccc(C(C)C)cc1Br
2 | 8.72 | 0.366 |  | 15.5 | 39 | 12.5 | 0.8 | 46.7 | 24.7 | 0.137 | 0.2 | 7.3 | 5 | COCCN(Cc1ccccc1)c1nc(C)nc2c1nnn2-c1ccc(C(C)C)cc1Br
3 |  |  |  | 7 |  | 19.9 |  |  |  | 0.03 |  |  | 8 | CCC(CCOC)Nc1nc(C)nc2c1ncn2-c1ccc(C(C)C)cc1Br (stereo not given)
4 | 9.25 | 0.824 |  | 26.5 | 141 | 49.2 | 1.25 | 26 | 7.54 | 0.471 |  | 18.4 | 7.5 | CCCCN(CC)c1nc(C)nc2c1nnn2-c1ccc(C(C)C)cc1Br
5 | 7.38 | 3.14 |  | 21 | 546 | 30.7 | 0.5 | 19 | 10.1 | 0.146 | 0.6 | 53.1 | 6.1 | CCC(COC)Nc1nc(C)nc2c1nnn2-c1ccc(C(C)C)cc1Br (stereo in doubt; 4x)

— ChEMBL document CHEMBL1132598, “Synthesis, corticotropin-releasing factor receptor binding affinity, and pharmacokinetic properties of triazolo-, imidazo-, and pyrrolopyrimidines and -pyridines” (J Med Chem, 1999)
